An excerpt weighted towards active compounds, which were near 2.7% of everything screened.
PTPN22 inh 2 – LYP (human) phosphatase inhibition | Q9Y2R2 | recombinant LYP catalytic domain, DiFMUP fluorescence | inhibition, % at 2 µM | 96,000 tested, 0.21% active | AID 640;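 active means inhibition at 2 µM at or above a set limit, the screen mean plus 3 SD, cut at about 24% in these data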
PLK1 PBD inh – inhibitors of human Plk1 polo box domain binding. Plk1 PBD phosphopeptide binding, fluorescence polarization. inhibition, %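 (tested at about 20 µM)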. 97,000 tested, 0.13% active. AID 693; in the data active means inhibition above about 34%, passing the limit was not always enough
Target sequence (P53350 whole entry, looked up, the tested form may be a part): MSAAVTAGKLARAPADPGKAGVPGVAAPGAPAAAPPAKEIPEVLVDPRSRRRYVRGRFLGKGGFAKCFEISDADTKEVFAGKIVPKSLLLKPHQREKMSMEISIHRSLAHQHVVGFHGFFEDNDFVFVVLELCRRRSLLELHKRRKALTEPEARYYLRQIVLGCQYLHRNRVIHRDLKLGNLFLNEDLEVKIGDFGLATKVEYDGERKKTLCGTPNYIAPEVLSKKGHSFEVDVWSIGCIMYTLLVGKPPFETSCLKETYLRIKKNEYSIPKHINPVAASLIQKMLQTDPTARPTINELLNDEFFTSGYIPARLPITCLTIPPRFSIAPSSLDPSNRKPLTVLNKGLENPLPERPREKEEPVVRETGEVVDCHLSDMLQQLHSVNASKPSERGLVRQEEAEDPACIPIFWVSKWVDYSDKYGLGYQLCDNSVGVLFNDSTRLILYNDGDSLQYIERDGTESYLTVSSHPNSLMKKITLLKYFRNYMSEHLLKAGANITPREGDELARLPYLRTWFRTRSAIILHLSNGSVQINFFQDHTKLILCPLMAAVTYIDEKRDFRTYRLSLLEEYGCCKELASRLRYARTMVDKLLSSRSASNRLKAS
LYP act – LYP (human) phosphatase activation. 96,000 tested, 0.11% active. recombinant LYP, DiFMUP fluorescence; 0 = plate median, 100 = signal doubled. activation, % at 2 µM. AID 697;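 active means activation at 2 µM above a set limit, the mean plus 5 SD, cut at about 37% in these data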
PLK1 inh – blocks human PLK1 kinase activity. P53350. recombinant PLK1 kinase, TR-FRET peptide phosphorylation. inhibition, % at 10 µM. 97,000 tested, 0.53% active;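 active means inhibition of 50% or more in the single-concentration screen; inactive means inhibition below 50%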
Rev-RRE block – disrupts HIV-1 Rev binding to RRE RNA | AID 704 | 97,000 tested, 0.79% active | Rev peptide-RRE RNA binding, FRET | inhibition, % at 8 µM;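 active means inhibition above the screen-wide mean plus 3 SD, cut at about 35% in these data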
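Test system: labelled RRE RNA duplex and labelled Rev peptide. Times: 5 min compound–RNA preincubation, then 15 min with peptide, 25 °C. Doses: single-dose 8 µM. Measured by: FRET, excitation 480 nm, emission 540 nm donor and 671 nm acceptor. Measure: % inhibition of FRET ratio versus controls.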
DAT uptake mod – human DAT dopamine uptake with cocaine, either direction; LLC-PK1 hDAT cells, [14C]-dopamine uptake with cocaine IC80; actives deviate in either direction; Q01959; B-score at 10 µM; 110,000 tested, 1.3% active;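 active means Z score or B-score, a plate-position-corrected score, falls beyond the plate's 99.7% confidence bounds, in either direction; inactive means both scores lie inside the 99.7% bounds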
Hits are given with their value; - = inactive; . = no result given; [ ] = remark or other dose.

SMILES | PTPN22 inh 2 | PLK1 PBD inh | LYP act | PLK1 inh | Rev-RRE block | DAT uptake mod
C=CCn1c(-c2cccn(Cc3ccc(Cl)cc3Cl)c2=O)n[nH]c1=S | - | - | - | - | - | -
CCOC(=O)c1c(C)nc2c(c(SC)nn2-c2ccccc2)c1N | - | - | - | - | - | -
O=C(Nc1ccc2c(c1)OCCO2)c1ccccc1F | - | - | - | - | - | -1.8
COCc1nnc(NC(=O)CSc2ccc(C)cc2)s1 | - | - | - | - | - | -
COCc1nnc(NC(=O)CSc2ccccc2)s1 | - | - | - | - | - | -2.61
Cc1cc(S(=O)(=O)N(Cc2ccccn2)Cc2ccco2)ccc1-n1cnnn1 | . | . | . | . | . | 2.6
O=c1c2ccccc2sc2ccc(C#CC3(O)CCCCC3)cc12 | . | . | . | . | . | -
NC(=O)c1c(NC(=O)CSc2nnc(-c3ccccc3)n2CC2CCCO2)sc2c1CCC2 (stereo not given) | - | - | - | - | - | 2.7
Cc1ccc2c(n1)CC(C)(C)CC2=O | - | - | - | - | - | -
CCn1c(=S)sc2c(=O)[nH]c(C)nc21 | - | - | - | 58 | - | -9
CCCCN(CC)Cc1ccc(CNC(=O)Nc2ccc(OCC)cc2)o1 | - | - | - | - | - | -4.1
CCOc1cc(C2C(C#N)=C(N)OC(C)=C2C(C)=O)c(Br)c(Br)c1OC(C)C (stereo not given) | - | - | - | - | - | -
COCCNC(=O)C1(C(F)(F)F)CC(CCCO)CCCO1 (stereo not given) | . | . | . | . | . | -
Cc1ccccc1C(=O)N1CCN(c2ncnc3c2cnn3-c2ccccc2)CC1 | - | - | - | - | - | -5.3
O=C(NCc1ccc2[nH]c3c(c2c1)CCCC3)N1CCOCC1 | - | - | - | - | 38.8 | -
Cc1cc(=O)oc(C)c1C(=O)Nc1ccc2nsnc2c1 | - | - | - | - | - | -
COc1ccc(CCNC(=O)COc2ccc(S(=O)(=O)N3CCOCC3)cc2)cc1 | - | - | - | - | - | 2.4
COc1ccc(OC)c(-n2c(SCC(=O)Nc3cc(C)on3)nnc2-c2c[nH]c3ccccc23)c1 | . | - | . | 68.4 | - | -
CC1CCC(C(=O)NC(C(=O)N2CCC(N3CCCCC3)CC2)C(C)C)CC1 (stereo not given) | - | - | - | - | - | -2.7
CC(NC(=O)COc1cc(=O)n(C)c2ccccc12)c1ccc2c(c1)OCCO2 (stereo not given) | - | - | - | - | - | 1.7
CCCCCNC(=O)c1ccc2c(=O)n(CCOC)c(=O)[nH]c2c1 | - | - | - | - | - | -
CCc1cc(C(=O)COc2ccccc2F)c(O)cc1O | - | - | - | - | - | -
O=C(/C=C/c1ccccc1)NC(NC(=S)Nc1ccc(Cl)cc1)C(Cl)(Cl)Cl (stereo not given) | - | - | - | - | - | -2.8
CCC[C@@H]1CCCO[C@@](C(=O)NCCN2CCOCC2)(C(F)(F)F)C1 | . | . | . | . | . | -
O=C(O)C(NC(=O)c1ccccc1)=C(Cl)Cl | - | - | - | - | - | -
SMILES | PTPN22 inh 2 | PLK1 PBD inh | LYP act | PLK1 inh | Rev-RRE block | DAT uptake mod
CCN(CC)c1ccc(/C=C2\C(=O)N(c3ccc([N+](=O)[O-])cc3)N=C2N2CCOCC2)cc1 | - | - | - | - | - | .
CCc1nnc(NC(=O)c2ccc(-c3cc(C(F)(F)F)ccc3Cl)o2)s1 | - | - | - | - | - | -
CCCCC1(C)OC(=O)C(=Cc2ccc(N(CC)CC)cc2)C(=O)O1 (stereo not given) | - | - | - | - | 86.8[fluorescence artefact?] | -
COc1ccc(-c2[nH]c(-c3ccc(F)cc3)nc2SCC(=O)NC2CCCC2)cc1 | . | . | . | . | . | -
CCOC(=O)c1cn(-c2nc(-c3ccc(Cl)c(Cl)c3)cs2)c2c(F)c(N3CCOCC3)c(F)cc2c1=O | 28 | - | - | - | - | .
CCCCn1c(SCC(=O)N2CCC(C)CC2)nc2cc(S(N)(=O)=O)ccc21 | - | - | - | - | - | 3.28
S=C1NCCC12C(=S)Nc1ccccc12 (stereo not given) | . | . | . | . | . | -
CNC(=S)NNC(=O)c1cccn(Cc2ccc(Cl)cc2Cl)c1=O | 54 | - | - | - | - | .
CC(NS(=O)(=O)c1ccccc1)C(c1cccs1)N1CCN(c2ccccc2)CC1 (stereo not given) | - | - | - | - | - | 4.8
CCC(C)[C@H]1CN=C(N)N1CCc1cccc(F)c1 (stereo not given in full) | . | . | . | . | . | -
CCC(=O)Nc1c(-c2ccc(OC)cc2)c(=O)c2ccccc2n1C | - | - | - | - | - | -9.1
Cc1nn(CCC#N)c(NC(=O)c2ccc(Cl)cc2Cl)c1P(=O)(Nc1ccc([N+](=O)[O-])cc1)N1CCOCC1 (stereo not given) | - | - | - | - | - | -6.5
Cc1ccc(Cn2nnc3c(=O)[nH]c(C4CCCN(C(=O)Nc5ccc(F)cc5F)C4)nc32)cc1 (stereo not given) | - | - | - | - | - | 3.2
O=C(CSc1nnc(-c2cccs2)n1-c1ccccc1)N1CCc2ccccc21 | - | - | - | - | - | .
CCNc1cc(=O)n(C)c(=O)n1C | - | - | - | - | - | -
COc1cc2c(cc1NC(=O)CCCN1C(=O)CCC1=O)oc1ccccc12 | - | - | - | - | - | 2.7
COc1cc2c(cc1NC(=O)CCCCCN1C(=O)CCC1=O)oc1ccccc12 | - | - | - | - | - | -
Cc1cccc(NC(=O)c2nc[nH]c2C(=O)N[C@@H](Cc2ccccc2)C(=O)OCc2ccccc2)c1 | . | . | . | . | . | -
Cc1cc(C)cc(NC(=O)CSc2nnc(Cc3cccn3C)n2-c2ccc(F)cc2)c1 | - | - | - | - | - | 2.59
CCN1CCN(CCNC(=O)CS(=O)(=O)Cc2nc(-c3ccc(C)cc3)oc2C)CC1 | . | - | . | 65 | - | -
Cc1cc2c(cc1C)N(C(=O)CSC1=NCCS1)C(C)(C)c1ssc(=S)c1-2 | 27 | - | - | - | - | -
Cc1cccc(-c2noc(-c3cc4ccccc4oc3=O)n2)c1 | - | - | - | - | - | -
COc1ccc(NC(=O)N(CCO)Cc2cc3c(C)cc(C)cc3[nH]c2=O)cc1 | - | - | - | - | - | 2.9
O=C(c1ccco1)N1CCN(S(=O)(=O)c2cccc(C(F)(F)F)c2)CC1 | - | - | - | - | - | -1.75
COc1ccc(-c2coc3cc(OC)cc(O)c3c2=O)cc1 | - | - | - | - | - | -2.4
SMILES | PTPN22 inh 2 | PLK1 PBD inh | LYP act | PLK1 inh | Rev-RRE block | DAT uptake mod
O=C1c2cccc3c(N4CCCCC4)ccc(c23)C(=O)N1c1ccc(Cl)cn1 | - | - | - | - | 121[fluorescence artefact?] | .
CCOc1ccc(NC(=O)c2cn(-c3ccc(OCC)cc3)c(=O)c3cc(OC)c(OC)cc23)cc1 | - | - | - | - | - | -
CNC(=O)COc1ncnc2sc(C)c(C)c12 | - | - | - | - | - | -
Cc1ccc(Cn2nnc3c(=O)[nH]c(C4CCCN(S(=O)(=O)c5ccccc5)C4)nc32)cc1 (stereo not given) | - | - | - | - | - | -
CCOc1ccc(NC(=O)C(C)Oc2ccccc2C(=O)Nc2ccc(C)c(Cl)c2)cc1 (stereo not given) | - | - | - | - | - | 2.7
COc1ccccc1NC(=O)CSc1nc(O)cc(=O)[nH]1 | - | - | - | - | - | -
O=C1CC(C(F)(F)C(F)(F)C(F)(F)C(F)F)=Nc2ccccc2N1 | - | - | - | - | - | -
